# Active and inactive are the calls of the source. The rule behind the calls is not given here.
# Experiments:
# [1] = Mutagenicity in Drosophila melanogaster somatic cells assessed as frequency of clone formation in HB crosses at 0.25 to 1 mM by SMART assay; assay type: ADME; conditions: 1000 µM
# Procedure, shortened: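 Drosophila SMART wing-spot assay, ST and HB crosses. Third-instar larvae (72 ± 4 h) placed on hydrated instant mashed potato medium containing compound at 0.25, 0.5 or 1.0 mM final. Negative control: water with 1% Tween-80 and 3% ethanol. Statistics by Frei and Würgler two-sided U test, P≤0.05.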
# [2] = test system: Chlamydia trachomatis; test: Anti-chlamydial activity against Chlamydia trachomatis Serovar LGV-L2 infected in Hep2 cells assessed as inhibition of chlamydial inclusion at 50 ug/ml treated at 8 hrs post infection and measured at 24 hrs post-infection by immunofluorescence assay; assay type: functional, organism-based
# Procedure, shortened: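 HEp-2 cells infected with C. trachomatis serovar L2. Compounds at 50 μg/mL added 8 hpi; inclusion number and size assessed by immunofluorescence at 24 hpi against untreated cells. Cell morphology and viability checked by phase-contrast microscopy.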
# [3] = test system: Chlamydia trachomatis; test: Anti-chlamydial activity against Chlamydia trachomatis Serovar LGV-L2 infected in Hep2 cells assessed as reduction in chlamydial infectivity by measuring decrease in inclusion forming units at 50 ug/ml treated at 8 hrs post-infection and 24 hrs later re-infecting fresh Hep2 cells monolayer with infected cells and measured at 24 hrs post re-infection by immunofluorescence staining based microscopy analysis; assay type: functional, organism-based
# Procedure, shortened: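 HEp-2 cells in DMEM with 10% FBS, infected with C. trachomatis L2 at MOI 1. Compounds added 8 hpi in triplicate; DMSO stocks at 50 mg/mL. At 24 hpi lysates collected in sucrose storage medium, frozen at −80 °C, and used to infect fresh HEp-2 monolayers in 10-fold dilutions. After 24 h, stained with goat anti-MOMP and Alexa488 secondary. Inclusions counted in 15 fields at 20x; IFU = mean count per field corrected for dilution.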
# [4] = (§1) Activation of recombinant human C-terminal 6xHis-tagged ClpP expressed in Escherichia coli assessed as induction of casein degradation at 0.1 to 1 uM using FITC-labelled casein as substrate pretreated with enzyme for 30 mins followed by substrate addition and measured every 3 mins for 3 hrs in absence of AAA+ chaperone by fluorescence based tecan-plate reader assay
# Procedure, shortened: (§2)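 Recombinant C-terminal His6-tagged ClpP, expressed in a clpAPX-null E. coli strain and purified (mammalian ClpP without mitochondrial signal, codon-optimized). ClpP at 1 or 0.1 μM (E. coli), 1 μM (human, mouse) or 6 μM (chlamydial ClpP1 and ClpP2) preincubated with compound or DMSO, 30 min, 32 °C, in HEPES pH 7.6/KCl/MgCl2/DTT/glycerol buffer. 20 μM FITC-casein then added. Fluorescence (ex 490/em 525 nm) read every 3 min for 3 h. At least three runs on at least two protein preparations.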
# [5] = as §1, with “mouse” for “human”; procedure, shortened: as §2
# [6] = test system: Chlamydia trachomatis; test: as §1, with “Chlamydia trachomatis Serovar LGV-L2” for “human”, “6xhis-tagged ClpP1” for “6xHis-tagged ClpP”, “absence” for “absence of AAA+”; procedure, shortened: as §2
# [7] = test system: Chlamydia trachomatis; test: as §1, with “Chlamydia trachomatis Serovar LGV-L2” for “human”, “6xhis-tagged ClpP2” for “6xHis-tagged ClpP”; procedure, shortened: as §2
# [8] = test system: Chlamydia trachomatis; test: as §1, with “Chlamydia trachomatis Serovar LGV-L2” for “human”, “6xhis-tagged ClpP1/ClpP2 dimer” for “6xHis-tagged ClpP”; procedure, shortened: as §2
# [9] = test system: Staphylococcus aureus; test: Antibacterial activity against Staphylococcus aureus JE2 assessed as bacterial growth inhibition at 32 ug/ml measured after 16 hrs by broth microdilution method; assay type: functional, organism-based
# Procedure, shortened: (§3)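 Broth microdilution in Mueller Hinton broth, triplicate. Direct colony suspension at 1.5 x 10^8 CFU/mL diluted to ~10^5 CFU/mL. Serial dilutions made from DMSO stocks at 1 mg/mL; vancomycin positive control, blank medium negative control. Incubated 16 h at optimum temperature. MIC is the lowest concentration without visible growth at 600 nm; mean of triplicate determinations.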
# [10] = test system: Staphylococcus aureus; test: Antibacterial activity against methicillin-resistant Staphylococcus aureus ATCC 43300 assessed as bacterial growth inhibition at 32 ug/ml measured after 16 hrs by broth microdilution method; assay type: functional, organism-based
# [11] = test system: Escherichia coli; test: Antibacterial activity against Escherichia coli ATCC 25922 assessed as bacterial growth inhibition at 32 ug/ml measured after 16 hrs by broth microdilution method; assay type: functional, organism-based
# [12] = test system: Pseudomonas aeruginosa; test: Antibacterial activity against Pseudomonas aeruginosa ATCC 27853 assessed as bacterial growth inhibition at 32 ug/ml measured after 16 hrs by broth microdilution method; assay type: functional, organism-based
# [13] = test system: Klebsiella pneumoniae; test: Antibacterial activity against Klebsiella pneumoniae ATCC 700603 assessed as bacterial growth inhibition at 32 ug/ml measured after 16 hrs by broth microdilution method; assay type: functional, organism-based
# [14] = test system: Acinetobacter baumannii; test: Antibacterial activity against Acinetobacter baumannii ATCC 19606 assessed as bacterial growth inhibition at 32 ug/ml measured after 16 hrs by broth microdilution method; assay type: functional, organism-based; conditions: ATCC 19606 = CIP 70.34 = JCM 6841
# [15] = test system: Candida albicans; test: Antifungal activity against Candida albicans ATCC 90028 assessed as fungal growth inhibition at 32 ug/ml measured after 16 hrs by broth microdilution method; assay type: functional, organism-based
# [16] = test system: Cryptococcus neoformans; test: Antifungal activity against Cryptococcus neoformans var. grubii H99 ATCC […] as fungal growth inhibition at 32 ug/ml measured after 16 hrs by broth microdilution method; assay type: functional, organism-based; conditions: var. grubii H99 ATCC 208821
# [17] = test system: Staphylococcus aureus; test: Antibacterial activity against Staphylococcus aureus JE2 assessed as bacterial death up to 256 ug/ml measured after 16 hrs by broth microdilution method; assay type: functional, organism-based; procedure, shortened: as §3
# [18] = test system: Escherichia coli; test: Antibacterial activity against Escherichia coli K12 assessed as bacterial death up to 256 ug/ml measured after 16 hrs by broth microdilution method; assay type: functional, organism-based; conditions: K-12; procedure, shortened: as §3
# [19] = Stability of compound in human liver microsomes at 1 ug/ml measured up to 60 mins in absence of NADPH by LC-MS/MS analysis; assay type: ADME, Microsome; conditions: 1 h
# Procedure, shortened: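 Human liver microsomes (1.0 mg/mL protein) in 100 mM phosphate pH 7.4 with 10 mM MgCl2 and 2 mM NADPH, preincubated 10 min at 37 °C. Reaction started with compound at 1 μg/mL. Sampled at 0, 5, 15, 20, 30, 45 and 60 min and quenched in methanol with internal standard. Controls: no NADPH (negative), testosterone (positive). Analysed by LC-MS/MS, triplicate.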
# [20] = Stability of compound in mouse pre-heated plasma at 50 uM incubated up to 120 mins by HPLC-ESI/MS analysis; assay type: ADME, cell-free; conditions: 2 h
# Procedure, shortened: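 Compounds from 2.5 mM DMSO stocks incubated at 50 μM final in mouse plasma diluted to 80% with PBS, preheated, 37 °C, shaking. Sampled at 0, 15, 30, 60, 90 and 120 min and quenched with cold acetonitrile. Centrifuged; supernatant analysed by HPLC-ESI-MS. Peak area reported relative to time zero. Enalapril positive control; triplicate.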
# [21] = Stability of the compound in simulated gastric fluid at 50 uM and pH 1.2 at 37 degree C measured up to 120 mins by HPLC-ESI/MS analysis; conditions: simulated gi fluid, pH 1.2, 2 h
Structure (SMILES),Activity [1],inhibition [2],inhibition [3],Activity [4],Activity [5],Activity [6],Activity [7],Activity [8],inhibition [9],inhibition [10],inhibition [11],inhibition [12],inhibition [13],inhibition [14],inhibition [15],inhibition [16],Activity [17],Activity [18],Stability [19],Stability [20],other results
CC(C)(C(=O)N1CCN(Cc2ccc(Cl)cc2)CC1)S(=O)(=O)c1ccc(C(F)(F)F)cn1,Non-Toxic,Active,Active,Not Active,Not Active,inactive,inactive,inactive,inactive,inactive,inactive,inactive,inactive,inactive,inactive,inactive,inactive,inactive,Stable,Stable,Stability [21]: Stable
CC(C)(C(=O)NCCCc1ccccc1)S(=O)(=O)c1ccc(C(F)(F)F)cc1,Non-Toxic,Active,Active,Active,Active,Active,Active,Active,inactive,inactive,inactive,inactive,inactive,inactive,inactive,inactive,inactive,inactive,Stable,Stable,Stability [21]: Stable

# Source: ChEMBL document CHEMBL4342502, “Synthesis and Antichlamydial Activity of Molecules Based on Dysregulators of Cylindrical Proteases” (J Med Chem, 2020)
